Screens deposited in PubChem BioAssay by The Scripps Research Institute Molecular Screening Center.
VIM-2 inh = blocks Pseudomonas aeruginosa VIM-2 metallo-beta-lactamase; purified VIM-2, nitrocefin hydrolysis, epi-absorbance fluorescence; inhibition, % at 5.6 µM; 0.89% of 290,000 active; AID 1527;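 active means inhibition above the mean of all tested compounds plus 3 SD, cutoff set per screening run, cut at about 7.5% in these data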;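 further: red hydrolysis product quenches plate fluorescence so inhibitors raise well fluorescence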
IMP-1 inhibitor = blocks Pseudomonas aeruginosa IMP-1 metallo-beta-lactamase; inhibition, % at 5.6 µM; purified IMP-1, nitrocefin hydrolysis, epi-absorbance fluorescence; 0.45% of 290,000 active; AID 1556;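 active means inhibition above the mean plus 3 SD of all compounds in the same screening run, cut at about 4.5% in these data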
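System: purified IMP-1 / Input: IMP-1 dispensed at 0.2 nM / Medium: 50 mM HEPES pH 7.1, 50 µM ZnSO4, 0.05% Brij 35 / Timing: 15 min enzyme–compound preincubation, then 25 min nitrocefin reaction, 25 °C / Technique: plate fluorescence quenching by hydrolysis product, ex 480/em 530 nm / Repeats: singlicate testing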
core dimer inh = HCV core protein dimerization inhibition; TR-FRET GST/Flag-core106 dimerization, 1536-well; inhibition, % at 5 µM; 0.33% of 300,000 active;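 active means inhibition above the mean of all tested compounds plus 3 SD, set per screening campaign, cut at about 45% in these data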
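Test system: GST/Flag-tagged HCV core106 proteins; Medium: KF-containing HEPES buffer, pH 7.45, DTT, CHAPS, BSA; Times: compound-protein-antibody incubation 4 h at 22.5 °C; Detection: TR-FRET 671 and 617 nm emission; Benchmarks: wells lacking GST-core106 and wells with excess unlabelled core106.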
DNA FID counter = fluorescent intercalator displacement, NS3 helicase counter-screen; DNA fluorescent intercalator displacement, fluorescence; inhibition, % at 7.9 µM; 0.17% of 290,000 active; in the data active means inhibition above about 37%;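 further: higher means more ethidium bromide displaced from hairpin DNA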
A number is an active result; . = inactive; / = no result given. Shown are actives, neighbours in structure and some others; about 1.6% of the full set was active somewhere.

SMILES | VIM-2 inh | IMP-1 inhibitor | core dimer inh | DNA FID counter
CC(C)CC(CC(C)C)=NNC(=O)c1ccc2c(c1)OCO2 | . | . | . | .
CCn1c(-c2ccco2)n[nH]c1=S | . | . | . | .
C#CCOCCOCCOCCNc1nc(N2CCN(C(=O)[C@H]([C@@H](C)CC)n3cc([C@@H](N)Cc4ccc(O)cc4)nn3)CC2)nc(N2CCN(C(=O)[C@H](Cc3ccc(O)cc3)n3cc([C@@H](N)C(C)CC)nn3)CC2)n1 (some centres not stated) | . | . | . | 45
Cc1ccc(NC(=O)[C@H](NC(=O)[C@@H]2Cc3ccccc3CN2)c2ccccc2)cc1C | . | . | . | .
N#Cc1cccc2c1-c1ccccc1/C2=N/NC(N)=S | . | . | . | .
COc1ccc(-c2n[nH]c(=S)n2Cc2ccccc2)cc1 | 9.2 | . | . | .
N/N=C/C(=N\Nc1ccc(Cl)cc1)C(=O)c1ccncc1 | 8.8 | . | . | .
Cc1ccc2[nH]c(C)c(CCNC(=O)c3cc4cc([N+](=O)[O-])ccc4oc3=O)c2c1 | . | . | 50 | .
Cc1cc(C)c2c(=O)[nH]c(SCC(=O)N(C)C)nc2n1 | . | . | . | 75.2
CN1CCN(C(=O)c2ccc3c(c2)NC(=O)/C(=C/c2ccccc2)S3)CC1 | 8.0 | . | . | .
Cc1ncc(CN2CCCC(C(=O)Nc3ccc(-c4ccco4)cc3)C2)n1C (configuration not stated) | . | . | . | .
Cc1ccccc1C(=O)NC1CCN(C(=O)N(c2ccccc2)c2ccccc2)CC1 | . | 4.6 | . | .
COCCCn1c(-c2ccc(Cl)cc2)n[nH]c1=S | . | . | . | .
Cc1ccc2[nH]c(C)c(CCNC(=O)c3c(N)no[n+]3[O-])c2c1 | . | . | . | .
CCCCCCC(=O)N(O)C1CC(=O)N(Cc2ccccc2)C1=O (configuration not stated) | . | . | . | .
COc1ccc(CCNC(=O)c2cc3c(=O)n4cccc(C)c4nc3n(CCCN3CCOCC3)c2=N)cc1 | 7.8 | . | . | 54
Cc1cc(N2Cc3ccccc3C2)ccc1C=O | . | . | 47.8 | .
COC(=O)c1ccccc1NC1OC(=O)c2ccccc21 (configuration not stated) | . | . | . | .
Oc1cccc(NC(=S)N=Nc2c(O)[nH]c3ccccc23)c1 | . | . | . | .
C#CCOCCOCCOCCNc1nc(N2CCN(C(=O)[C@H](CCC(=O)O)n3cc(C(N)Cc4ccc(O)cc4)nn3)CC2)nc(N2CCN(C(=O)[C@H](CCC(=O)O)n3cc(C(N)CC(C)C)nn3)CC2)n1 (some centres not stated) | . | . | . | .
Cc1ccc(-c2cc(-c3ccc(C)o3)nc(N)c2C#N)cc1 | . | . | 60 | .
COc1cccc(C(=O)NCC(=O)N/N=C(\C)Cc2ccccc2)c1 | . | . | . | .
Cn1c(C(=O)NCCN2CCOCC2)cc2c(=O)n3ccccc3nc21 | 8.3 | . | . | .
COc1cc(N)c(Cc2nccc3cc(OC)c(OC)cc23)cc1OC | . | . | . | .
Cc1ccc(NC(=O)C(CC(C)C)NC(N)=O)cc1 (configuration not stated) | . | . | . | .
SMILES | VIM-2 inh | IMP-1 inhibitor | core dimer inh | DNA FID counter
NNC(=O)c1ccccc1OCc1ccccc1 | . | . | . | .
COc1ccc(-c2csc(NC(=O)C3CCN(C(=O)c4ccc(F)cc4)CC3)n2)cc1OC | . | . | . | .
O=C(CCN1C(=O)/C(=C\c2ccco2)SC1=S)Nc1ccc(C(=O)O)c(O)c1 | . | 8.0 | . | .
COc1ccc2oc(C(=O)Nc3nc(-c4ccccn4)cs3)c(C)c2c1 | / | / | 56 | /
NS(=O)(=O)c1ccc(-c2ccc(/C=C3\C(=O)Nc4ccccc43)o2)cc1 | . | . | . | .
CC(C)c1nnc(NC(=O)Cc2cccs2)s1 | . | . | . | .
CCCCN1C(=O)/C(=C2\SC(N3CCOCC3)=NC2=O)c2ccccc21 | . | . | . | .
O=C(N/N=C/c1sc(=O)[nH]c1-[n+]1ccc2ccccc2c1)c1ccccc1[O-] | . | . | . | .
CNC(=O)c1cn(-c2ccccc2)c(=O)c2ccccc12 | . | 6.1 | . | .
C[n+]1ccccc1/C=C/c1cc(Br)ccc1O | . | 16 | . | .
COCCNc1ccc(-c2nn(C)c(=O)c3ccccc23)cc1[N+](=O)[O-] | . | . | . | .
COc1ccc(-c2ccnc3ncnn23)cc1 | . | . | . | .
COc1ccc2[nH]c3c(C)c4ccncc4c(C)c3c2c1 | . | . | . | 77
Cc1ccc(Nc2c(-c3ccccn3)nc3cc(C)ccn23)cc1 | 8.3 | . | . | .
C/C=C/C=C/C(=O)N1CC2(CC(c3cccc(NC(=O)/C=C/C)c3)=NO2)C[C@@H]1C(N)=O (some centres not stated) | / | / | 47.3 | /
COc1ccc(C(N)c2nccc3cc(OC)c(OC)cc23)cc1OC (configuration not stated) | 7.8 | . | . | .
COc1ccc(-n2c(-c3cccc(OC)c3)nc(=S)c3c2CCCC3)cc1 | . | . | 66 | .
CCN(C(=O)CN1C(=O)S/C(=C\c2cccc(Cl)c2)C1=O)C1CCS(=O)(=O)C1 (configuration not stated) | . | . | . | .
CCOc1ccc(CNC(=S)Nc2ccccc2)cc1Cl | . | 6.3 | . | .
CCCCCc1nnc(NC(=O)Cc2cccs2)s1 | . | . | 71 | .
Cc1cc(=O)oc2c(C)c(OCC(=O)NCCCN3CCOCC3)ccc12 | 7.8 | . | . | .
NC(=O)NC(=O)COC(=O)c1ccc(OC(F)F)cc1 | . | . | . | .
O=C(Nc1ccccc1Oc1cccnc1)C1CCCN(Cc2ccc(F)cc2)C1 (configuration not stated) | . | . | . | .
O=C(/C=C/c1ccoc1)c1ccccc1O | . | . | . | .
CCCCCCC1CC(=O)NC(=O)N1 (configuration not stated) | . | . | . | .
SMILES | VIM-2 inh | IMP-1 inhibitor | core dimer inh | DNA FID counter
COc1ccc(C(C[N+](=O)[O-])c2c(C)[nH]c3ccccc23)cc1OC (configuration not stated) | . | 13 | . | .
COC(CN1C(=O)C(=O)/C(=C(/O)c2ccccc2)C1c1ccccn1)OC (configuration not stated) | 9.6 | . | . | .
CCN1CCCC1CNCC(O)COc1ccc(C(C)(C)C)cc1C (configuration not stated) | . | . | . | .
Cc1nn(-c2ccccc2)c(OC(=O)c2cccs2)c1S(=O)(=O)c1ccc([N+](=O)[O-])cc1 | . | 4.8 | . | .
N#CC1(NC(=O)COC(=O)/C=C/c2ccc3ccccc3n2)CCCCC1 | . | . | 48 | .
N#CCc1nnc2n1-c1ccccc1CCC2 | . | 12 | . | .
Cc1cc(C)cc(-n2c3nc4ccccc4nc3c3c(=O)n(Cc4ccco4)cnc32)c1 | . | . | 60 | .
CCNC(=O)CN1C(=O)NC(Cc2ccccc2)(Cc2ccccc2)C1=O | . | . | . | .
O=C(CCCN1C(=O)/C(=C\c2ccco2)SC1=S)Nc1ccc2ccccc2c1 | . | . | 46.1 | .
O=C(N/N=C/c1ccc([N+](=O)[O-])o1)c1cn2ccc3ccccc3c2n1 | . | . | . | .
COc1ccc(CCNC(=O)C(=O)NCCOc2ccccc2Cl)cc1OC | . | . | . | .
C=CCC1c2cccc(C(=O)O)c2C(=O)N1c1cccc(C)c1 (configuration not stated) | 11 | . | . | .
